Results published in ChEMBL document CHEMBL4411265, “Bioactive Pentacyclic Triterpenes from the Root Bark Extract of Myrianthus arboreus, a Species Used Traditionally to Treat Type-2 Diabetes” (J Nat Prod, 2018).

Tests used:
[1] = Solubility of the compound in DMSO; type: physicochemical
Rattus norvegicus = organism: Rattus norvegicus; assay: Activation of AMPK in rat […] cells assessed as increase AMPK phosphorylation at MNTD after 18 hrs by Western blot analysis relative to control; type: cell-based
Outline: (§1)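 Confluent H4IIE rat hepatoma cells (DMEM, 10% FBS) or HepG2 human hepatoma cells (DMEM/F12, 10% FBS) exposed 18 h to samples at maximal nontoxic concentration, 0.1% DMSO vehicle; RIPA lysates, 40 μg protein by SDS-PAGE, nitrocellulose blotting, 5% milk block. Antibodies against p-Akt Thr308/Akt, p-AMPKα Thr172/AMPK, p-GSK-3 Ser9/GSK-3, HRP secondary, ECL detection. Phospho/total ratio relative to DMSO; three independent passages.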

[2] = molecular target: T1, Glycogen synthase kinase-3 (Homo sapiens) (UniProt P49840+P49841); assay: Activation of GSK3 phosphorylation in human HepG2 cells at MNTD after 18 hrs by Western blot analysis relative to control; type: cell-based; outline: as §1
T1 sequence (P49840 whole entry, looked up): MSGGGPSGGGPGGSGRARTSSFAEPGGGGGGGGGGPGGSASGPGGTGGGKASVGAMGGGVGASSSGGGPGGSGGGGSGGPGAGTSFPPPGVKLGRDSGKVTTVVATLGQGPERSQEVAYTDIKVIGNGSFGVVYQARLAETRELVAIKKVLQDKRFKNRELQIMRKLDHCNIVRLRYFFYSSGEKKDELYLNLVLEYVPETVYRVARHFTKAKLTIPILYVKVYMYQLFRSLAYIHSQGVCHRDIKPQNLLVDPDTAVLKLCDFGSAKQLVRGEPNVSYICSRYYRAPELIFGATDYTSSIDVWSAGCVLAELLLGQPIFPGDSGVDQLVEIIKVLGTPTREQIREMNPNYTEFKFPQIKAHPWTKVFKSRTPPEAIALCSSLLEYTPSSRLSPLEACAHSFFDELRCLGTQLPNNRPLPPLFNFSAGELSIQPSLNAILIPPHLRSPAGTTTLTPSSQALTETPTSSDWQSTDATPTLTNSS
T1 sequence (P49841 whole entry, looked up): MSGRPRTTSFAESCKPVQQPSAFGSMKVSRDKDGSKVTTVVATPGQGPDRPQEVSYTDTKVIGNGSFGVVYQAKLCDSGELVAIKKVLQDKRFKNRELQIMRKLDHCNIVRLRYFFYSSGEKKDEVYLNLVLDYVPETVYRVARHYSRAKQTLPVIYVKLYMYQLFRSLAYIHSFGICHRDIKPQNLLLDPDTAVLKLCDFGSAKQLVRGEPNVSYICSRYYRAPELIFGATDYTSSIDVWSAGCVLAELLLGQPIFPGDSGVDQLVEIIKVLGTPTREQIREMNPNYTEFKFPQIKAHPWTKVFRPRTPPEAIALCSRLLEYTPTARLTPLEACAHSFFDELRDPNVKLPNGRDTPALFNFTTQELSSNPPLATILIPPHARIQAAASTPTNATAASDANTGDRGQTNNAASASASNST

[3] = molecular target: T2, Glycogen [starch] synthase, liver (Homo sapiens) (UniProt P54840); assay: Activation of insulin-stimulated glycogen synthase in human HepG2 cells at MNTD using [U-14C]UDP glucose as substrate preincubated for 18 hrs followed by insulin stimulation and measured after 15 mins by beta-counting method relative to control; type: cell-based
T2 sequence (whole entry): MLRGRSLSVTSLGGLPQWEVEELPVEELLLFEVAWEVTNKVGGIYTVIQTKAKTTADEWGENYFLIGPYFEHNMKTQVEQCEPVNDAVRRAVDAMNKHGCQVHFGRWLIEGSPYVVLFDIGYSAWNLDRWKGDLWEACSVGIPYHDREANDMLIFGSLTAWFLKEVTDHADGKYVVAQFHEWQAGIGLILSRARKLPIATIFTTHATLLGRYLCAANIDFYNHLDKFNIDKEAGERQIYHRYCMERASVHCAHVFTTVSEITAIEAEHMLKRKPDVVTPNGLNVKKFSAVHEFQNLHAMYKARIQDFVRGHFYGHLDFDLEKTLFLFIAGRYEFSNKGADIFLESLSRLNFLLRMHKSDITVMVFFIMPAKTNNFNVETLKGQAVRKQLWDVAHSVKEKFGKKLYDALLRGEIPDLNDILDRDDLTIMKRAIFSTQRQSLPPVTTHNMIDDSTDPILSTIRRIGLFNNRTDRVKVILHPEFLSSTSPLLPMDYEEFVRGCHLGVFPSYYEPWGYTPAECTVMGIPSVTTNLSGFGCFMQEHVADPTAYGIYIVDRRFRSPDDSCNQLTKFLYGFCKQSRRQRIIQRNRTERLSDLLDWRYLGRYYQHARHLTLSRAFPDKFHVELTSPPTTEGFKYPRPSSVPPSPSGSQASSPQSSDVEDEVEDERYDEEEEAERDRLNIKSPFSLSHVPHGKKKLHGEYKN

[4] = molecular target: T3, Glycogen [starch] synthase, liver (Homo sapiens, UniProt P54840); assay: Activation of insulin-stimulated glycogen synthase in human HepG2 cells using [U-14C]UDP glucose as substrate preincubated for 18 hrs followed by insulin stimulation and measured after 15 mins by beta-counting method; type: cell-based
T3 sequence (P54840 whole entry): T2 sequence (whole entry)

[5] = molecular target: T4, Glucose-6-phosphatase catalytic subunit 1 (Rattus norvegicus) (UniProt P43428); assay: Inhibition of glucose-6-phosphatase in rat […] cells at MNTD using glucose-6-phosphate as substrate preincubated overnight followed by substrate addition and measured after 40 mins relative to control; type: cell-based
T4 sequence (whole entry): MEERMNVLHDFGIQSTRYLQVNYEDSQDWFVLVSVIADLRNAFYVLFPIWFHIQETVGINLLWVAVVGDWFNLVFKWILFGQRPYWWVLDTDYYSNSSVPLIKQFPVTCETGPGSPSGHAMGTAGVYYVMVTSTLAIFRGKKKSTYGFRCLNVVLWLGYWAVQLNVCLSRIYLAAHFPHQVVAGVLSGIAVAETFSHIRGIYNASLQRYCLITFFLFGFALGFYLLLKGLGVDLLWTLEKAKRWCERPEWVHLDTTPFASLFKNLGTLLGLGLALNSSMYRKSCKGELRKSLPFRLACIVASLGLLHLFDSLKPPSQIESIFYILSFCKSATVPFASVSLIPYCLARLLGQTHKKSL
Outline: (§2)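 H4IIE rat hepatoma cells at 90% confluence treated overnight at maximal nontoxic concentration, 0.1% DMSO vehicle. Lysis in phosphate buffer with 0.05% Triton; lysate incubated with glucose-6-phosphate buffer 40 min at 37 °C. Released glucose read by glucose kit against standard curve, normalized to BCA protein; percent change from vehicle. Means of three experiments in triplicate.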

[6] = molecular target: RAC-alpha serine/threonine-protein kinase (Rattus norvegicus) (UniProt P47196); assay: Activation of Akt in rat […] cells assessed as increase in ratio of phosphorylated Akt to total AKt level at MNTD after 18 hrs by Western blot analysis relative to control; type: cell-based; outline: as §1
Sequence of RAC-alpha serine/threonine-protein kinase (Rattus norvegicus) (P47196 whole entry): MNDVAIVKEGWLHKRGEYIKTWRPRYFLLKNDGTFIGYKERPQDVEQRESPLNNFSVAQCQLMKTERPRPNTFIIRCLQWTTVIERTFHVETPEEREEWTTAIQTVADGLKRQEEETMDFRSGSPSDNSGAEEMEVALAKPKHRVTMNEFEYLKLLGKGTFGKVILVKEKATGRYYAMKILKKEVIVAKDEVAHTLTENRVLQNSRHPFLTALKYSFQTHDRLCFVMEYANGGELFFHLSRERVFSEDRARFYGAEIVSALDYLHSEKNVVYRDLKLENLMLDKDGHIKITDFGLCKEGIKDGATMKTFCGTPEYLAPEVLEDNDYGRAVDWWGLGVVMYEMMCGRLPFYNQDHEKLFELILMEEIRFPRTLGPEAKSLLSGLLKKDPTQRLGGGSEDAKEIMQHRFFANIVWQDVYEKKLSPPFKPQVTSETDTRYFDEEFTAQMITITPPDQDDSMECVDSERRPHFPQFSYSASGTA

[7] = molecular target: T5, Glucose-6-phosphatase catalytic subunit 1 (Rattus norvegicus, UniProt P43428); assay: Inhibition of glucose-6-phosphatase in rat H42E cells using glucose-6-phosphate as substrate preincubated overnight followed by substrate addition and measured after 40 mins; type: cell-based; outline: as §2
T5 sequence (P43428 whole entry): T4 sequence (whole entry)

[8] = molecular target: T1, Glycogen synthase kinase-3 (Homo sapiens); assay: Activation of GSK3 in human HepG2 cells assessed as increase in ratio of phosphorylated GSK3 to total GSK3 level at MNTD after 18 hrs by Western blot analysis relative to control; type: cell-based; outline: as §1

Row | fold change (FC) [2] | fold change (FC) [3] | EC50 [4] [µM] | inhibition [5] [%] | fold change (FC) [6] | IC50 [7] [µM] | fold change (FC) [8] | SMILES | solubility [1] | fold change (FC) (Rattus norvegicus)
1 | 2 | 1.5 to 3.5 | – | 18 to 32 | 2.2 to 4.8 | – | – | C[C@H]1[C@H](C)CC[C@]2(C(=O)O)CC[C@]3(C)C(=CC[C@@H]4[C@@]5(C)CC[C@H](O)C(C)(C)[C@@H]5CC[C@]43C)[C@H]12 | – | 2.2 to 3.5
2 | 2 | – | – | – | – | – | – | NC(=O)c1ncn([C@@H]2O[C@H](CO)[C@@H](O)[C@H]2O)c1N | – | –

Continued, compound first:

Row | SMILES | fold change (FC) [2] | fold change (FC) [3] | EC50 [4] [µM] | inhibition [5] [%] | fold change (FC) [6] | IC50 [7] [µM] | fold change (FC) [8] | solubility [1] | fold change (FC) (Rattus norvegicus)
3 | CC[C@H](/C=C/[C@@H](C)[C@H]1CC[C@H]2[C@@H]3CC=C4C[C@@H](O)CC[C@]4(C)[C@H]3CC[C@]12C)C(C)C [STIGMASTEROL] | – | – | – | – | – | – | – | Insoluble | –
4 | CC[C@H](CC[C@@H](C)[C@H]1CC[C@H]2[C@@H]3CC=C4C[C@@H](O)CC[C@]4(C)[C@H]3CC[C@]12C)C(C)C [BETA-SITOSTEROL] | – | – | – | – | – | – | – | Insoluble | –
5 | COc1cc(/C=C/C(=O)O[C@H]2[C@H](OC(C)=O)C[C@]3(C)[C@H]4CC=C5[C@H]6[C@](C(=O)O)(CC[C@@H](C)[C@@]6(C)O)CC[C@@]5(C)[C@]4(C)CC[C@H]3C2(C)C)ccc1O | 2 | 1.5 to 3.5 | 4.1 | 18 to 32 | 2.2 to 4.8 | 4.8 | – | – | 2.2 to 3.5
6 | COc1cc(/C=C/C(=O)O[C@H]2[C@H](O)C[C@]3(C)[C@H]4CC=C5[C@H]6[C@](C(=O)O)(CC[C@@H](C)[C@@]6(C)O)CC[C@@]5(C)[C@]4(C)CC[C@H]3C2(C)C)ccc1O | – | 1.5 to 3.5 | – | 18 to 32 | 2.2 to 4.8 | – | 1.8 | – | 2.2 to 3.5
